# Measured values published in ChEMBL document CHEMBL4373680, “Small antibacterial molecules highly active against drug-resistant Staphylococcus aureus” (Medchemcomm, 2019).
# Calls of active or inactive are those of the source. No cut-off for these calls is given here.
# Legend:
# Staphylococcus aureus [1] = assay: Antibacterial activity against vancomycin-resistant Staphylococcus aureus clinical isolate 4 after 24 hrs by tecan plate reader analysis; format: functional; details: clinical isolate 4, 24 h
# Summary of the method: (§1)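 Colony grown 24 h on NB agar at 37 °C, then 6 h in nutrient broth to mid-log (10⁸ CFU/mL by drop plating), diluted to 10⁵ CFU/mL in Mueller Hinton broth; added 9:1 to two-fold serial compound dilutions in MHB. Incubated 24 h, 37 °C; OD600 read. Triplicate per concentration, experiment run twice; MIC taken from the range of triplicate OD values.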
# Staphylococcus aureus [2] = assay: Antibiofilm activity against Staphylococcus aureus R3545 assessed as bacterial cell viability by measuring log reduction in bacterial colony forming units at 16 ug/ml incubated for 24 hrs followed by plating on agar plate for 24 hrs; format: functional
# Summary of the method: (§2)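 Mid-log MRSA diluted to 10⁵ CFU/mL in nutrient broth with 1% glucose and 1% NaCl. Biofilms grown on glass coverslips 24 h at 37 °C, static. PBS-washed biofilms treated with compound in biofilm medium 24 h at 37 °C, static; medium-only control. Cells detached with trypsin-EDTA (1:4 in saline) for 15 min, ten-fold diluted, plated on NB agar 24 h; viable counts compared with untreated.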
# Staphylococcus aureus [3] = assay: Induction of membrane permeabilization in Staphylococcus aureus ATCC 33591 assessed as increase in fluorescence intensity measured upto 28 mins by propidium iodide staining based fluorescence spectroscopic technique; format: functional, organism-based
# Summary of the method: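 Mid-log MRSA washed in 5 mM HEPES and resuspended in 1:1 HEPES (5 mM) and glucose (5 mM). Propidium iodide added at 10 µM final. Baseline fluorescence (ex 535/em 617 nm) read 4 min, compound in water added, read to 28 min. Water control; triplicates averaged.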
# Staphylococcus aureus [4] = assay: Antibiofilm activity against Staphylococcus aureus R3545 assessed as reduction in biofilm biomass at 16 to 64 ug/ml incubated for 24 hrs followed by plating on agar plate for 24 hrs by crystal violet staining assay relative to control; format: functional
# Summary of the method: (§3)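 Coverslip biofilms grown 24 h at 37 °C in nutrient broth with 1% glucose and 1% NaCl, then treated with compound for 24 h. PBS-washed and air-dried, stained with 0.1% w/v crystal violet for 5-10 min, washed, stain recovered in 95% ethanol, OD 522 nm read. Two experiments, mean with standard deviation.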
# Staphylococcus aureus [5] = assay: Bactericidal activity against metabolically inactive stationary phase methicillin-resistant Staphylococcus aureus ATCC 33591 assessed as log reduction in bacterial colony forming units at 32 ug/ml incubated for 6 hrs followed by plating on agar plate for 24 hrs by visual counting analysis; format: functional
# A549 [6] = assay: Cytotoxicity against human A549 cells after 24 hrs by alamar blue assay; format: cell-based; details: A549, 24 h
# Summary of the method: (§4)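 About 10⁴ cells/well in DMEM with 10% FBS. Medium replaced with two-fold compound dilutions and incubated 24 h at 37 °C, 5% CO₂. Alamar Blue added for a further 4 h, absorbance 570 nm (600 nm reference). Viability normalized to untreated and 0.1% Triton-X wells. Triplicates; sigmoidal fit gives the 50% viability concentration.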
# Staphylococcus aureus [7] = assay: Antibiofilm activity against Staphylococcus aureus ATCC 33591 assessed as reduction in biofilm biomass at 16 to 64 ug/ml incubated for 24 hrs followed by plating on agar plate for 24 hrs by crystal violet staining assay relative to control; format: functional; summary of the method: as §3
# Staphylococcus aureus [8] = assay: Antibacterial activity against vancomycin-resistant Staphylococcus aureus clinical isolate 1 after 24 hrs by tecan plate reader analysis; format: functional; details: clinical isolate 1, 24 h; summary of the method: as §1
# Staphylococcus aureus [9] = assay: Antibacterial activity against Staphylococcus aureus ATCC 33591 assessed as increase in dead cells by measuring bright red fluorescence intensity at 32 ug/ml after 2 hrs by SYTO-9/propidium iodide staining based fluorescence microscopy analysis; format: functional, organism-based
# Summary of the method: (§5)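 Mid-log cells (~10⁸ CFU/mL) pelleted and resuspended in 0.9% saline. Treated with 32 µg/mL compound for 2 h at 37 °C, pelleted and resuspended in saline. Stained with SYTO9 (3 µM) plus PI (15 µM) for 15 min in the dark, unbound dye removed, then imaged by fluorescence microscopy at 100×.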
# Klebsiella pneumoniae = assay: Antibacterial activity against Klebsiella pneumoniae ATCC 700603 after 24 hrs by tecan plate reader analysis; format: functional; details: Klebsiella pneumoniae, 700603, 24 h
# Summary of the method: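 Broth microdilution MIC. Glycerol stocks grown on MacConkey agar 24 h at 37 °C, then a single colony in nutrient broth 6 h to mid-log (~10⁸ CFU/mL). Cells diluted to 10⁵ CFU/mL in Mueller Hinton broth and added to two-fold compound dilutions. Incubated 24 h at 37 °C, OD600 read. Triplicate wells, experiment run twice.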
# [10] = Ratio of EC50 for human A549 cells to MIC for vancomycin-resistant Staphylococcus aureus clinical isolate 1; format: toxicity
# Staphylococcus aureus [11] = assay: Antibacterial activity against Staphylococcus aureus ATCC 33591 assessed as decrease in live cells at 32 ug/ml after 2 hrs by SYTO-9/propidium iodide staining based fluorescence microscopy analysis; format: functional, organism-based; summary of the method: as §5
# Staphylococcus aureus [12] = assay: Bactericidal activity against planktonic phase of methicillin-resistant Staphylococcus aureus R3545 assessed as log reduction in bacterial colony forming units at 16 ug/ml incubated for 6 hrs followed by plating on agar plate for 24 hrs by time-kill kinetic assay; format: functional
# Summary of the method: (§6)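 Time-kill: 6 h mid-log culture diluted to 10⁵ CFU/mL in MHB, incubated at 37 °C with compound at […]; 0.9% saline control. Aliquots at 1, 2, 4, 6, 8 and 12 h ten-fold diluted in saline, plated on NB agar 24 h at 37 °C; colonies counted, log scale.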
# Staphylococcus aureus [13] = assay: Antibiofilm activity against Staphylococcus aureus ATCC 33591 assessed as bacterial cell viability by measuring log reduction in bacterial colony forming units at 16 ug/ml incubated for 24 hrs followed by plating on agar plate for 24 hrs; format: functional; summary of the method: as §2
# Staphylococcus aureus [14] = assay: Antibacterial activity against methicillin-resistant Staphylococcus aureus R3890 clinical isolate after 24 hrs by tecan plate reader analysis; format: functional; details: R3890, 24 h; summary of the method: as §1
# Staphylococcus aureus [15] = assay: Bactericidal activity against planktonic phase of methicillin-resistant Staphylococcus aureus R3545 assessed as log reduction in bacterial colony forming units at 32 ug/ml incubated for 12 hrs followed by plating on agar plate for 24 hrs by time-kill kinetic assay; format: functional; summary of the method: as §6
# A549 [16] = assay: Cytotoxicity against human A549 cells up to 128 ug/ml after 24 hrs by alamar blue assay; format: cell-based; details: a549, 24 h; summary of the method: as §4
# Staphylococcus aureus [17] = assay: Antibacterial activity against Staphylococcus aureus ATCC 33591 using compound preincubated with mouse 50% liver homogenate for 3 hrs and measured after 24 hrs by tecan-plate reader analysis; format: functional; details: ATCC 33591, Liver
# Summary of the method: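 Compound mixed 1:1 with human plasma, human serum or mouse liver homogenate (50%) and held 3 h at 37 °C. Saline and PBS incubations served as controls. Mixtures two-fold diluted (saline for plasma/serum, PBS for homogenate), then MRSA ATCC33591 (~10⁵ CFU/mL in MHB) added.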
# [18] = Hemolytic activity in human erythrocytes after 1 hr; format: ADME, cell-based, Erythrocyte
# Summary of the method: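 Heparinized donor blood. Erythrocytes washed three times in PBS and resuspended to 5 vol%, then mixed 3:1 with compound serially diluted in water. Incubated 1 h at 37 °C and centrifuged. Supernatant A540 read; % hemolysis relative to water and 0.1 vol% Triton-X controls.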
smiles,measurement,setting,value
CCCCCCNC(=O)C[N+](C)(CCO)CCCCCCCCCCCC[N+](C)(CCO)CC(=O)NCCCCCC.O=C([O-])C(F)(F)F.O=C([O-])C(F)(F)F (centres undefined),MIC,Staphylococcus aureus [1],2 µg/mL
same,Activity,Staphylococcus aureus [2],>4 log10CFU/ml
same,Activity,Staphylococcus aureus [3],Dose-dependent effect
same,inhibition (INH),Staphylococcus aureus [4],80%
same,Activity,Staphylococcus aureus [5],2.05 log10CFU/ml
same,EC50,A549 [6],194 µg/mL
same,inhibition (INH),Staphylococcus aureus [7],60%
same,MIC,Staphylococcus aureus [8],2 µg/mL
same,Activity,Staphylococcus aureus [9],Active
same,MIC,Klebsiella pneumoniae,128 µg/mL
same,selectivity ratio,[10],94 to 97
same,inhibition,Staphylococcus aureus [11],Active
same,Activity,Staphylococcus aureus [12],>2 log10CFU/ml
same,Activity,Staphylococcus aureus [13],>4 log10CFU/ml
same,MIC,Staphylococcus aureus [14],2 µg/mL
same,Activity,Staphylococcus aureus [15],6 log10CFU/ml
same,Activity,A549 [16],Non-Toxic
same,MIC,Staphylococcus aureus [17],4 µg/mL
same,HC50 at 1 h,[18],577 µg/mL
